Results as given in PMC9049676 (RSC Advances, 2020).

Columns and labels:
Assay type in all cases: cell-based, human
NCI-H460 = experiment: MTT cytotoxicity assay, NCI-H460; settings: read-out: IC50 NCI-H460, cells treated for 24 h
Procedure, shortened: (§1)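 Tumour lines and the normal liver line HL-7702 came from the Shanghai Cell Bank. Cells were cultured in RPMI 1640 or DMEM with 10% FBS and 1% streptomycin at 37 °C, 5% CO2. Cells were exposed to test compounds, and viability was read by MTT reduction to derive IC50. Cisplatin was run as reference control.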

HL-7702 = experiment: MTT cytotoxicity assay, normal liver cell line HL-7702; settings: read-out: IC50 HL-7702, cells treated for 24 h
Procedure, shortened: as §1

Hep-G2 = experiment: MTT cytotoxicity assay, Hep-G2; settings: read-out: IC50 Hep-G2, cells treated for 24 h
Procedure, shortened: as §1

T24 = experiment: MTT cytotoxicity assay, T24; settings: read-out: IC50 T24, cells treated for 24 h
Procedure, shortened: as §1

`N.N.[Cl][Pt][Cl]` [Cisplatin] was tested, and the IC50 (NCI-H460) was 11.7 ± 2.26 µM, the IC50 (HL-7702) was 13.4 ± 1.56 µM and the IC50 (Hep-G2) was 19.6 ± 1.39 µM. The IC50 (T24) was 22.9 ± 0.93 µM.
